# Results from ChEMBL document CHEMBL4014327 (J Med Chem, 2017).
# Key:
# [1] = biological target: CYP2C8 (Homo sapiens, UniProt P10632); assay: Inhibition of CYP2C8 in human liver microsomes at 3 uM; assay type: ADME
# [2] = biological target: CYP2D6 (Homo sapiens, UniProt P10635); assay: Inhibition of CYP2D6 in human liver microsomes at 3 uM; assay type: ADME
# [3] = biological target: CYP3A4 (Homo sapiens, UniProt P08684); assay: Inhibition of CYP3A4 in human liver microsomes at 3 uM; assay type: ADME
# Sequence of CYP3A4 (P08684 whole entry): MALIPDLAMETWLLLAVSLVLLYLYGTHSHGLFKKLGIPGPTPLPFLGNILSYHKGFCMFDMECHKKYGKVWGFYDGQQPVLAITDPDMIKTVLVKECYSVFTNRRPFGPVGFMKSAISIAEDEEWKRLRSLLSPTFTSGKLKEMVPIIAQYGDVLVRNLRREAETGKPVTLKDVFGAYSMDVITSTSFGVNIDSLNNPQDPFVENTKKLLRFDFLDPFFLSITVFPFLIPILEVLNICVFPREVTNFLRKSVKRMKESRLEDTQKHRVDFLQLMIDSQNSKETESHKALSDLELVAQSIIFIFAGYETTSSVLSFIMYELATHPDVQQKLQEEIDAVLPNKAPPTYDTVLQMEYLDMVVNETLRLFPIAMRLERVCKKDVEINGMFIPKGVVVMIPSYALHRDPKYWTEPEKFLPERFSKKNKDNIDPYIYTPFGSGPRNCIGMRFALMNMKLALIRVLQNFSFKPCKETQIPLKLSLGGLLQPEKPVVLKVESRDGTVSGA
# [4] = Solubility of compound in water at pH 8.1; assay type: physicochemical
# Procedure, shortened: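 Solubility of crystalline material measured in phosphate-buffered saline pH 6.7, unbuffered water pH 8.1 and simulated fasted-state intestinal fluid pH 6.5, reported in μg/mL.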
# [5] = Half life in Wistar Han rat at 5 mg/kg, po administered as single dose; assay type: ADME, organism-based; conditions: in vivo
# [6] = Half life in Beagle dog at 1 mg/kg, iv administered as single dose; assay type: ADME, organism-based, Canis lupus familiaris; conditions: in vivo
# [7] = Half life in cynomolgus monkey at 1 mg/kg, iv administered as single dose; assay type: ADME, organism-based, Macaca fascicularis; conditions: in vivo
# [8] = test system: Rattus norvegicus; assay: Plasma clearance in Wistar Han rat at 1 mg/kg, iv administered as single dose; assay type: ADME, organism-based; conditions: in vivo
# [9] = Volume of distribution at steady state in cynomolgus monkey at 1 mg/kg, iv administered as single dose; assay type: ADME, organism-based, Macaca fascicularis; conditions: in vivo, read-out: Vdss
# Procedure, shortened: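 Single-dose pharmacokinetic study in male animals, with iv and separate oral administration. Steady-state volume of distribution was derived from plasma concentrations after the iv dose.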
# [10] = Oral bioavailability in Beagle dog at 5 mg/kg administered as single dose; assay type: ADME, organism-based, Canis lupus familiaris; conditions: in vivo
# [11] = biological target: T1, Interleukin-1 receptor-associated kinase 4 (Homo sapiens) (UniProt Q9NWZ3); assay: Inhibition of recombinant human full length His-tagged IRAK4 expressed in baculovirus at 200 nM
# T1 sequence (whole entry): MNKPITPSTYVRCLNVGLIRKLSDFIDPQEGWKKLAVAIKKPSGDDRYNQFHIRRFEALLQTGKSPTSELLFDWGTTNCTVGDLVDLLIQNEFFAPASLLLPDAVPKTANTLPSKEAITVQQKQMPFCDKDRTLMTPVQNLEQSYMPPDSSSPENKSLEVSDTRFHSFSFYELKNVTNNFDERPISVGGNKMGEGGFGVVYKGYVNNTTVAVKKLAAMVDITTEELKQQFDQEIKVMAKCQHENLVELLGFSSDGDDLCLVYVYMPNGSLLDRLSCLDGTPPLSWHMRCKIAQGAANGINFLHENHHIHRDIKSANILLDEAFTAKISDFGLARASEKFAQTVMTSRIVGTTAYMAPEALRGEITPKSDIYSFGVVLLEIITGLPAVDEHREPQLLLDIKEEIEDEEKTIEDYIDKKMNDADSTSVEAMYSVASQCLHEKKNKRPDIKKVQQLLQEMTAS
# [12] = biological target: Interleukin-1 receptor-associated kinase 1 (Homo sapiens) (UniProt P51617); assay: Inhibition of recombinant human GST-tagged IRAK1 expressed in baculovirus at 200 nM
# [13] = biological target: MAP kinase-interacting serine/threonine-protein kinase 2 (Homo sapiens) (UniProt Q9HBH9); assay: Inhibition of N-terminal-GST-tagged human full length MNK2 expressed in baculovirus at 200 nM
# Sequence of MAP kinase-interacting serine/threonine-protein kinase 2 (Homo sapiens) (Q9HBH9 whole entry, looked up): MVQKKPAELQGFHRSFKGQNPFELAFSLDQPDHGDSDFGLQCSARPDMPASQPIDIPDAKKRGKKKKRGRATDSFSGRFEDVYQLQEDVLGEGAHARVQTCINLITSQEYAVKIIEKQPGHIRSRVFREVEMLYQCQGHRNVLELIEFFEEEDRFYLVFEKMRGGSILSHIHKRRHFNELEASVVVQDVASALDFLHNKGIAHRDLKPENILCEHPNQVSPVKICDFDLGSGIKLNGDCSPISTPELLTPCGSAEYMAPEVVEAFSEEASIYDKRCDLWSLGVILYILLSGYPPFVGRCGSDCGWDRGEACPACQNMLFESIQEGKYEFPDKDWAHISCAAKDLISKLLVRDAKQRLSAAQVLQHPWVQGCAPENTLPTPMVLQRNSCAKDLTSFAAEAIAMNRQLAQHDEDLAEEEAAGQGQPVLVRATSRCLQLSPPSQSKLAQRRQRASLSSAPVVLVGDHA
# [14] = biological target: T1, Interleukin-1 receptor-associated kinase 4 (Homo sapiens); assay: Inhibition of IRAK4 in human THP1 cell lysate at 200 nM
# [15] = biological target: Casein kinase I isoform gamma-2 (Homo sapiens) (UniProt P78368); assay: Inhibition of CK1gamma2 in human THP1 cell lysate at 200 nM
# Sequence of Casein kinase I isoform gamma-2 (Homo sapiens) (P78368 whole entry, looked up, canonical isoform): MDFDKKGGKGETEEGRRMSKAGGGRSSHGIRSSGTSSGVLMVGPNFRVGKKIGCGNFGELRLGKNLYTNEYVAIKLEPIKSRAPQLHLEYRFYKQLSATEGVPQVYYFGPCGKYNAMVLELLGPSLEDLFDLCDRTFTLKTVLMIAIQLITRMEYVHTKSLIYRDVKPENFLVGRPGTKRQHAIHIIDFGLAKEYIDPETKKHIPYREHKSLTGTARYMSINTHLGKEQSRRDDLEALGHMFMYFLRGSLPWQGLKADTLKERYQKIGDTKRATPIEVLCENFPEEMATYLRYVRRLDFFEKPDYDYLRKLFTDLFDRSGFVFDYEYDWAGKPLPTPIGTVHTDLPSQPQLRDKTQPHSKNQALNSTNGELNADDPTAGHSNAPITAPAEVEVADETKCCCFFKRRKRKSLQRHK
# [16] = biological target: hERG (KCNH2) (Homo sapiens, UniProt Q12809); assay: Inhibition of human ERG at 100 uM by voltage clamp assay
# Sequence of hERG (KCNH2) (Q12809 whole entry): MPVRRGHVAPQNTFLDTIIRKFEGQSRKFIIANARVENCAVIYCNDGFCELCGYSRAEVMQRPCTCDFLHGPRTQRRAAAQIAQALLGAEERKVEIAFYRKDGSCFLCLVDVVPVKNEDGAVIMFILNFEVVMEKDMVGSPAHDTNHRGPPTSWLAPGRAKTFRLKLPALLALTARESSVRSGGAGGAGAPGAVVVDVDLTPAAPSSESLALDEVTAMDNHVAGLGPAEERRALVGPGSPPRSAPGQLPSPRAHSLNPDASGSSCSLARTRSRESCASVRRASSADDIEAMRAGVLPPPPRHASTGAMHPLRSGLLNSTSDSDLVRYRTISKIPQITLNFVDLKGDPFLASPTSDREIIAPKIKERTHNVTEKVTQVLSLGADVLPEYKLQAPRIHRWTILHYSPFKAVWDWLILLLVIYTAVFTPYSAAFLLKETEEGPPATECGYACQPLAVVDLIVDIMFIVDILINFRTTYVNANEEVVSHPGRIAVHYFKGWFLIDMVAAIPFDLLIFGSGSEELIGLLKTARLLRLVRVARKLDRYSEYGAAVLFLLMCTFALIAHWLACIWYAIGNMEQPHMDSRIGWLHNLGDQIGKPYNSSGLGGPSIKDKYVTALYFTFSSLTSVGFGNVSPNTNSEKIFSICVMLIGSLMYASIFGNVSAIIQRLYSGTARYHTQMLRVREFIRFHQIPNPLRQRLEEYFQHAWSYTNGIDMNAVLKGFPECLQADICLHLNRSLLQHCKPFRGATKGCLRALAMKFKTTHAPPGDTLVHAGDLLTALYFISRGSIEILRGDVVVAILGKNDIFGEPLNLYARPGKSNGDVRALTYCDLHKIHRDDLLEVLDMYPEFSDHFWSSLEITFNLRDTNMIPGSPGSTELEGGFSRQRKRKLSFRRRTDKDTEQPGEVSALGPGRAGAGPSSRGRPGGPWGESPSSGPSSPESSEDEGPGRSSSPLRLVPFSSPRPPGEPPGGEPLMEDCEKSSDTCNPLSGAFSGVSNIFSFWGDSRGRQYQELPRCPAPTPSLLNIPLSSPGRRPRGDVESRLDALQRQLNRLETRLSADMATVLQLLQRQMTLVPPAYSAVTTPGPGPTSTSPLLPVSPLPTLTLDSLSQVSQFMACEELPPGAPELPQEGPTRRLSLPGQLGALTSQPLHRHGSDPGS
# Procedure, shortened: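 hERG current measured by voltage clamp, test compound at 100 μM; percent current inhibition.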
# [17] = biological target: Cytochrome P450 2C9 (Homo sapiens, UniProt P11712); assay: Time dependent inhibition of CYP2C9 in human liver microsomes at 100 uM; assay type: ADME
# Sequence of Cytochrome P450 2C9 (P11712 whole entry): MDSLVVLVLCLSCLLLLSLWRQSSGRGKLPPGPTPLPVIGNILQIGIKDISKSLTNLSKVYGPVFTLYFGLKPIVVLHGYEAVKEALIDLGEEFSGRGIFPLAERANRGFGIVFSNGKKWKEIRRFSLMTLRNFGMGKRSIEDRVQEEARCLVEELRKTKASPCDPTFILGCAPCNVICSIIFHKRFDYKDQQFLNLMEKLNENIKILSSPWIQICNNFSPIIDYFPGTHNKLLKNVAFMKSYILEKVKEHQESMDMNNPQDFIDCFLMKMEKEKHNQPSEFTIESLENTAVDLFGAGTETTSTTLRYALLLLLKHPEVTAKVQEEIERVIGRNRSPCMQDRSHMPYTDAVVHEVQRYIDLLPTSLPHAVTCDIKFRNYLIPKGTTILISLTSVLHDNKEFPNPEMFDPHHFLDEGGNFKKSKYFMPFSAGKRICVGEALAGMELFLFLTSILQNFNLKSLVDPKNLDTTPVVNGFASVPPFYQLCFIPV
# Procedure, shortened: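 Time-dependent inhibition assessed in pooled human liver microsomes with probe substrates, test compound at 100 μM.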
# [18] = test system: Rattus norvegicus; assay: Inhibition of LPS induced TNFalpha secretion in Sprague-Dawley rat assessed as decrease in TNFalpha level in serum at 0.3 mg/kg, po pretreated for 1 hr followed by LPS challenge measured after 1.5 hrs relative to control; assay type: functional
# Procedure, shortened: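 Male Sprague-Dawley rats, 6-8 weeks old, n = 6-9 per group. Test article was given orally at 0.3, 1, 3 or 30 mg/kg as a solution or suspension in 0.5% methylcellulose and 2% Tween 80 in water; controls received vehicle alone. Ultrapure LPS (0.01 mg/kg) was given iv 1 h later. Blood was drawn 1.5 h after challenge, and serum TNF was measured by MSD.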
# [19] = test system: Plasma; assay: Free plasma concentration in Sprague-Dawley rat LPS model at 3 mg/kg, po after 2.5 hrs; assay type: ADME, organism-based; conditions: in vivo
# Procedure, shortened: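 Male Sprague−Dawley rats, 6−8 weeks old, n = 6−9 per group. Dosed orally at 0.3, 1, 3 or 30 mg/kg in 0.5% methylcellulose/2% Tween 80 in water. Ultrapure LPS 0.01 mg/kg iv given 1 h after dosing. Plasma exposure taken 2.5 h after oral dosing and reported as free concentration using fraction unbound in rat plasma.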
# [20] = biological target: Vascular endothelial growth factor receptor 2 (Homo sapiens, UniProt P35968); assay: Inhibition of human recombinant VEGFR2 using CAGAGAIETDKEYYTVKD as substrate after 60 mins by Lance method
# Sequence of Vascular endothelial growth factor receptor 2 (P35968 whole entry): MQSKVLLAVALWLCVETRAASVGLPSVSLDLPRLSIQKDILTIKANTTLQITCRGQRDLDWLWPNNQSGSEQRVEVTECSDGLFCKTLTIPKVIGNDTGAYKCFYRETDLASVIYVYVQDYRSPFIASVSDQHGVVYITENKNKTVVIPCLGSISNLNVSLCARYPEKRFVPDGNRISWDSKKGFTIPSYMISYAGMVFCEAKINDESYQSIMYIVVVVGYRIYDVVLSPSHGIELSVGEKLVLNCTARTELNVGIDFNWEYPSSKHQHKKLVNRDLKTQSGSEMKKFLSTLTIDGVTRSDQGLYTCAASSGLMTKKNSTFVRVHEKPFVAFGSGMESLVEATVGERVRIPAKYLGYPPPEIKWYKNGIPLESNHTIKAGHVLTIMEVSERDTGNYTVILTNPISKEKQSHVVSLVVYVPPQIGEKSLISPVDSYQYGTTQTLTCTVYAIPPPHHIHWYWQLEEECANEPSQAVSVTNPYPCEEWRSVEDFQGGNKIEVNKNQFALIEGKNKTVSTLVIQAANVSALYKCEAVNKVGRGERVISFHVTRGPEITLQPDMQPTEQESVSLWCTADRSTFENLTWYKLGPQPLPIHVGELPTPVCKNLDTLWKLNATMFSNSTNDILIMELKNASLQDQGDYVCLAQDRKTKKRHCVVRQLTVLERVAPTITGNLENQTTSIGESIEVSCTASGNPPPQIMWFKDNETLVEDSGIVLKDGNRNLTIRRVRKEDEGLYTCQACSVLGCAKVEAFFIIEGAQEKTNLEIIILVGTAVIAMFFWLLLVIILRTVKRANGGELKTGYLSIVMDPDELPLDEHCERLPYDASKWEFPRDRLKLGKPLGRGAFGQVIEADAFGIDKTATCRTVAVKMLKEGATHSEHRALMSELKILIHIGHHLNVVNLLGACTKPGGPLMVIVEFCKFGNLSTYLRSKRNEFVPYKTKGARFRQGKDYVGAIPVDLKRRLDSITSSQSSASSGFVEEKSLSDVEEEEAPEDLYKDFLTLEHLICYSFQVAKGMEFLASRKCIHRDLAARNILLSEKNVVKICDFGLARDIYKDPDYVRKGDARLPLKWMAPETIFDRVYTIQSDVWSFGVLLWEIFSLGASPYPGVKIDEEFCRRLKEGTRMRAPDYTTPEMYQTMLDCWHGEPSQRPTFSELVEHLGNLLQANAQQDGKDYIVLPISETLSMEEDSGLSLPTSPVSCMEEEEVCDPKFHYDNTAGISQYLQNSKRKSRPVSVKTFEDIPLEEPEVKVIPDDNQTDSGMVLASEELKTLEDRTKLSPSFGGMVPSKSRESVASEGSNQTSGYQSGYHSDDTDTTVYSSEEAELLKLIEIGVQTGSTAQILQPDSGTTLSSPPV
# Sequence of CYP2C8 (P10632 whole entry): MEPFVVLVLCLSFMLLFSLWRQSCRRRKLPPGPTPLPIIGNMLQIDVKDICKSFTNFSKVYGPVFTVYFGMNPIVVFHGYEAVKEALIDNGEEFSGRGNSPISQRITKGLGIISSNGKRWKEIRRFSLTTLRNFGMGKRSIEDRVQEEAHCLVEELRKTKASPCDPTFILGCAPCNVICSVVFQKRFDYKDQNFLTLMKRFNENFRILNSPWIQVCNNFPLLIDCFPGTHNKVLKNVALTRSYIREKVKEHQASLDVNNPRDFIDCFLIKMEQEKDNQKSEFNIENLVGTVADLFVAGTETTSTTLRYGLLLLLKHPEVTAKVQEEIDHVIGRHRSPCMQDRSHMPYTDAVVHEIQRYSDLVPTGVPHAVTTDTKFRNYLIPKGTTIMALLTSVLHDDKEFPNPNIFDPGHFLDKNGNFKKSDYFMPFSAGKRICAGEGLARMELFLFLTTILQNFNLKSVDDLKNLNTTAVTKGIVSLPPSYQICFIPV
smiles,measurement,setting,value
CC[C@@H]1[C@H](F)C(=O)N[C@@H]1COc1nccc2cc(C(N)=O)c(OC)cc12 [ZIMLOVISERTIB],inhibition at 3 µM,[1],< 5%
same,inhibition at 3 µM,[2],< 5%
same,inhibition at 3 µM,[3],< 5%
same,solubility,[4],65 µg/mL
same,half-life,[5],1.4 to 2.1 h
same,half-life,[6],1.1 h
same,half-life,[7],1.7 h
same,clearance,[8],56 mL/min/kg
same,Vd,[9],0.95 L/kg
same,bioavailability,[10],41%
same,inhibition,[11],100%
same,inhibition,[12],> 70%
same,inhibition,[13],> 70%
same,inhibition,[14],> 50%
same,inhibition,[15],> 50%
same,inhibition at 100 µM,[16],25%
same,TDI,[17],Not Active
same,inhibition in vivo at 0.3 mg/kg,[18],12%
same,Cp(f),[19],19 nM
same,IC50,[20],5.33 µM
